Source: ChEMBL document CHEMBL1154599 (J Med Chem, 2009)
pIC50: −log10 of the molar value.

Experiments:
[1] = biological target: T1, Amine oxidase [flavin-containing] B (Rattus norvegicus, UniProt P19643); test: Inhibition of MAO-B from Wistar rat brain by radioenzymatic assay
T1 sequence (P19643 whole entry): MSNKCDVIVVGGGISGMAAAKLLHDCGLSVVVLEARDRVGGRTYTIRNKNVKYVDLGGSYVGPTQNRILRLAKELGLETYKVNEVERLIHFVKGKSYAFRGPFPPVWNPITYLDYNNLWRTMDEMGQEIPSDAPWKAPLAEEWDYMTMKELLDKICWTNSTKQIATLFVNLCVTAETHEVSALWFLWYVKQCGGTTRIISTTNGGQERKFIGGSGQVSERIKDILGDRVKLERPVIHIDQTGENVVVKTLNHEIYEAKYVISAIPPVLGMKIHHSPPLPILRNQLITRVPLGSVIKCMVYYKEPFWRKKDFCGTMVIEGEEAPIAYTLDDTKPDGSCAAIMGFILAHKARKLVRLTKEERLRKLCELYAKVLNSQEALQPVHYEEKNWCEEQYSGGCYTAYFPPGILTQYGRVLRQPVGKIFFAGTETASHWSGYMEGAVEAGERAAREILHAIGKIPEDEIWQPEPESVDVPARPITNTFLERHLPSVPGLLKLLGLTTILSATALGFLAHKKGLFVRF
Outline: (§1)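 Crude mitochondrial fraction from male Wistar rat brain (150-175 g), 500 μg protein in 0.1 M phosphate pH 7.40. Preincubated 30 min at 37 °C with compound. Substrate then added: [14C]5-HT 5 μM for 30 min (MAO-A) or [14C]PEA 0.5 μM for 10 min (MAO-B), 37 °C. Stopped with acid, deaminated metabolites extracted into ether or toluene, counted by scintillation.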

[2] = species: Rattus norvegicus; test: Selectivity index, ratio of IC50 for rat MAO-A to IC50 for rat MAO-B
Outline: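 Ratio of IC50 values from rat brain mitochondrial radioenzymatic assays: MAO-A with [14C]5-HT 5 μM, 30 min, and MAO-B with [14C]PEA 0.5 μM, 10 min. Both after 30 min preincubation with compound at 37 °C.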

[3] = biological target: T2, Amine oxidase [flavin-containing] A (Rattus norvegicus, UniProt P21396); test: Inhibition of MAO-A from Wistar rat brain by radioenzymatic assay; outline: as §1
T2 sequence (P21396 whole entry): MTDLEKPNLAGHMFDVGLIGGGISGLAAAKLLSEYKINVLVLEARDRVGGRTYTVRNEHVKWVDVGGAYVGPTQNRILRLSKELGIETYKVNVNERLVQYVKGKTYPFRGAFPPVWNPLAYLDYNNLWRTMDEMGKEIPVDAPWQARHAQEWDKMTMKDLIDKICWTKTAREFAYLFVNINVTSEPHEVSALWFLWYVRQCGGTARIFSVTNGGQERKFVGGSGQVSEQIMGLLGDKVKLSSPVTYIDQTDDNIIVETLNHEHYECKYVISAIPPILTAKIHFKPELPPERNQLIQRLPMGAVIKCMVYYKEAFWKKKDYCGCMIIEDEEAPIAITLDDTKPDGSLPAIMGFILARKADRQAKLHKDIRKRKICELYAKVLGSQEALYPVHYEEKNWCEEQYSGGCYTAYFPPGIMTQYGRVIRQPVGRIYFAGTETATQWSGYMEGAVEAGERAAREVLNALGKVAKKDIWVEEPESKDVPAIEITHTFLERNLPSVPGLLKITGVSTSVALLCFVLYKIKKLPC

[4] = biological target: T2, Amine oxidase [flavin-containing] A; test: Inhibition of MAO-A from Wistar rat brain at 10 uM by radioenzymatic assay
[5] = Permeability across PAMPA membrane assessed as retention at 617 uM by HDM-PAMPA assay; type: ADME
Outline: (§2)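 HDM-PAMPA on polycarbonate filters coated with hexadecane (applied in hexane, which was evaporated). Donor at 617 μM in 0.1 M phosphate pH 6.8 with 5% DMSO, same pH in donor and acceptor. Incubated 5 h at room temperature with shaking at 75 rpm. Compartments quantified by HPLC. Pe, retention R and CA(t)/CD(0) calculated by equations 1-2. Quadruplicate.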

[6] = Permeability across PAMPA membrane assessed as amount of drug reaching acceptor compartment at 617 uM by HDM-PAMPA assay; type: ADME; outline: as §2
[7] = Permeability across PAMPA membrane assessed as permeability coefficient at 617 uM by HDM-PAMPA assay; type: ADME; outline: as §2
[8] = Octanol-water partition coefficient, log P calculated with Bioloom (BioByte)

Row | Compound | pIC50 [1] | Ratio IC50 [2] | pIC50 [3] | further results
1 | CN(C)CCc1cc(=O)oc2cc(OCc3ccccc3)ccc12 | 6.34 | 56 | 4.59 | –
2 | CNCc1cc(=O)oc2cc(OCc3ccc4c(c3)OCO4)ccc12 | 7.70 | 270 | 5.27 | –
3 | NC(=O)[C@@H]1CCCN1Cc1cc(=O)oc2cc(OCc3ccccc3)ccc12 | 6.42 | 92 | 4.46 | –
4 | NNC(=O)Cc1cc(=O)oc2cc(OCc3cccc(Cl)c3)ccc12 | 7.05 | 28 | 5.60 | –
5 | NC(=O)[C@@H]1CCCN1Cc1cc(=O)oc2cc(OCc3cccc(F)c3)ccc12 | 6.07 | > 117 | < 4.00 | –
6 | CC(C(N)=O)c1cc(=O)oc2cc(OCc3ccccc3)ccc12 (racemic) | 7.00 | 63 | 5.20 | –
7 | NCc1cc(=O)oc2cc(OCc3ccccc3)ccc12 | 7.68 | 210 | 5.36 | –
8 | CN(C)C(=O)Cc1cc(=O)oc2cc(OCc3ccccc3)ccc12 | 6.40 | 58 | 4.64 | –
9 | CCCCN(C)C(=O)Cc1cc(=O)oc2cc(OCc3cccc(Cl)c3)ccc12 | < 5.00 | – | < 4.00 | –
10 | CN(C)Cc1cc(=O)oc2cc(OCc3cccc(Cl)c3)ccc12 | 5.95 | 45 | 4.29 | –
11 | NC(=O)Cc1cc(=O)oc2cc(OCc3cccc(Cl)c3)ccc12 | 7.52 | 867 | 4.59 | –
12 | NNC(=O)Cc1cc(=O)oc2cc(OCc3ccccc3)ccc12 | – | 36 | 5.84 | –
13 | NCCc1cc(=O)oc2cc(OCc3cccc(Cl)c3)ccc12 | – | 127 | – | –
14 | O=c1cc(CNCc2ccccc2)c2ccc(OCc3cccc(Cl)c3)cc2o1 | 5.44 | > 28 | < 4.00 | –
15 | CNCc1cc(=O)oc2cc(OCc3ccccc3)ccc12 | 7.55 | 550 | 4.81 | –
16 | CCCCNC(=O)Cc1cc(=O)oc2cc(OCc3cccc(Cl)c3)ccc12 | < 5.00 | – | < 4.00 | –
17 | C[C@H](Nc1cc(=O)oc2cc(OCc3cccc(Cl)c3)ccc12)C(N)=O | 6.68 | – | – | inhibition at 10 µM [4]: 35%
18 | CN(C)C(=O)Cc1cc(=O)oc2cc(OCc3cccc(Cl)c3)ccc12 | – | > 2400 | – | –
19 | CN(C)Cc1cc(=O)oc2cc(OCc3ccccc3)ccc12 | 5.74 | 56 | 4.00 | –
20 | C[C@H](Nc1cc(=O)oc2cc(OCc3ccccc3)ccc12)C(N)=O | 6.17 | 147 | 4.00 | –
21 | CNC(=O)Cc1cc(=O)oc2cc(OCc3ccccc3)ccc12 | 7.82 | 187 | 5.55 | –
22 | CC(C(N)=O)c1cc(=O)oc2cc(OCc3cccc(F)c3)ccc12 (racemic) | 7.00 | 20 | 5.70 | –

Row | Compound | pIC50 [1] | Ratio IC50 [2] | pIC50 [3] | further results
23 | NC(=O)[C@@H]1CCCN1c1cc(=O)oc2cc(OCc3cccc(Cl)c3)ccc12 | 5.02 | – | – | inhibition at 10 µM [4]: 5%
24 | NC(=O)[C@@H]1CCCN1c1cc(=O)oc2cc(OCc3ccccc3)ccc12 | 4.79 | 6 | 4.00 | –
25 | NC(=O)Cc1cc(=O)oc2cc(OCc3cccc(O)c3)ccc12 | 6.00 | 4 | 5.37 | –
26 | NC(=O)Cc1cc(=O)oc2cc(OCc3ccncc3)ccc12 | 5.70 | 13 | 4.58 | –
27 | C[C@H](NCc1cc(=O)oc2cc(OCc3ccccc3)ccc12)C(N)=O | 5.74 | 13 | 4.64 | –
28 | N#CCc1cc(=O)oc2cc(OCc3cccc(Cl)c3)ccc12 | 7.80 | 29 | 6.33 | –
29 | Cc1cc(=O)oc2cc(OCc3cccc(Cl)c3)ccc12 | – | – | – | permeability [5]: 72%; permeability [6]: 3.7%; log Pe [7]: -4.13 cm/s; logP [8]: 4.73
30 | NC(=O)Cc1cc(=O)oc2cc(OCc3ccccc3)ccc12 | 6.70 | 40 | 5.10 | –
31 | NC(=O)[C@H](CO)Nc1cc(=O)oc2cc(OCc3cccc(Cl)c3)ccc12 | 5.62 | > 42 | < 4.00 | –
32 | NCc1cc(=O)oc2cc(OCc3cccc(Cl)c3)ccc12 | 7.82 | 133 | 5.70 | –
33 | CNC(=O)Cc1cc(=O)oc2cc(OCc3cccc(Cl)c3)ccc12 | 7.62 | 21 | 6.30 | –
34 | NC(=O)Cc1cc(=O)oc2cc(OCc3cccnc3)ccc12 | 5.89 | 16 | 4.68 | –
35 | CC(C)NCc1cc(=O)oc2cc(OCc3cccc(F)c3)ccc12 | 5.42 | 24 | 4.04 | –
36 | N#CCc1cc(=O)oc2cc(OCc3ccccc3)ccc12 | 6.64 | 0.9 | 6.70 | –
37 | CN(Cc1ccccc1)Cc1cc(=O)oc2cc(OCc3cccc(Cl)c3)ccc12 | 5.10 | > 13 | < 4.00 | –
38 | CCNCc1cc(=O)oc2cc(OCc3cccc(F)c3)ccc12 | 7.00 | 226 | 4.65 | –
39 | NC(=O)Cc1cc(=O)oc2cc(OCc3cccc(F)c3)ccc12 | – | 1400 | – | –
40 | CNCCc1cc(=O)oc2cc(OCc3cccc(Cl)c3)ccc12 | – | 247 | – | –
41 | CNCc1cc(=O)oc2cc(OCc3cccc(F)c3)ccc12 | 7.74 | – | – | –
42 | CN(C)Cc1cc(=O)oc2cc(OCc3cccc(F)c3)ccc12 | 6.29 | > 196 | < 4.00 | –
43 | O=C(Cc1cc(=O)oc2cc(OCc3cccc(Cl)c3)ccc12)NCc1ccccc1 | 5.30 | > 20 | < 4.00 | –
44 | NCCNC(=O)Cc1cc(=O)oc2cc(OCc3cccc(Cl)c3)ccc12 | < 5.00 | – | < 4.00 | –
